Data from ChEMBL document CHEMBL3632612, “Discovery of WQ-3810: Design, synthesis, and evaluation of 7-(3-alkylaminoazetidin-1-yl)fluoro-quinolones as orally active antibacterial agents” (Eur J Med Chem, 2015).
Values after ≈ are worked out from the molar mass of the structure shown.

What was measured:
Escherichia coli [1] = assay: Antibacterial activity against Escherichia coli KC-14 assessed as growth inhibition at 128 to 0.002 mg/L incubated for 18 hrs at 37 degC by agar dilution method; type: functional; settings: KC-14, 18 h
Procedure, shortened: (§1)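 Agar dilution on Mueller Hinton agar per Japanese Society of Chemotherapy standard method; about 10⁴ cfu inoculated onto plates holding two-fold dilution series; incubation 37°C, 18 h; MIC read as growth endpoint.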

Escherichia coli [2] = assay: Antibacterial activity against Escherichia coli NIHJ assessed as growth inhibition at 128 to 0.002 mg/L incubated for 18 hrs at 37 degC by agar dilution method; type: functional; procedure, shortened: as §1
Escherichia coli [3] = assay: Antibacterial activity against Escherichia coli 177 assessed as growth inhibition at 128 to 0.002 mg/L incubated for 18 hrs at 37 degC by agar dilution method; type: functional; settings: Escherichia coli, 177, 18 h; procedure, shortened: as §1
Serratia marcescens [4] = assay: Antibacterial activity against Serratia marcescens IFO3736 assessed as growth inhibition at 128 to 0.002 mg/L incubated for 18 hrs at 37 degC by agar dilution method; type: functional; settings: IFO3736, 18 h; procedure, shortened: as §1
Proteus vulgaris = assay: Antibacterial activity against Proteus vulgaris IFO3167 assessed as growth inhibition at 128 to 0.002 mg/L incubated for 18 hrs at 37 degC by agar dilution method; type: functional; settings: IFO3167, 18 h; procedure, shortened: as §1
Pseudomonas aeruginosa [5] = assay: Antibacterial activity against Pseudomonas aeruginosa IFO3445 assessed as growth inhibition at 128 to 0.002 mg/L incubated for 18 hrs at 37 degC by agar dilution method; type: functional; settings: IFO3445, 18 h; procedure, shortened: as §1
Klebsiella pneumoniae [6] = assay: Antibacterial activity against Klebsiella pneumoniae KC-1 assessed as growth inhibition at 128 to 0.002 mg/L incubated for 18 hrs at 37 degC by agar dilution method; type: functional; settings: KC-1, 18 h; procedure, shortened: as §1
[7] = Drug excretion in Sprague-Dawley rat at 10 mg/kg, po after 24 hrs by HPLC; type: ADME, organism-based; settings: in vivo, read-out: Drug excretion
Procedure, shortened: (§2)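 Six-week male Sprague-Dawley rats, fasted overnight; oral dose suspended in 0.5% methylcellulose, iv dose dissolved in 0.04 N NaOH. Urine from intact rats in metabolic cages, bile from bile duct-cannulated rats, 0–24 h. Bile alkaline-hydrolysed (1 N NaOH, 37°C, 1 h) to convert glucuronides; HPLC with UV 290 nm and internal standard; % of dose; mean ± S.D., three rats.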

Salmonella typhimurium = assay: Antibacterial activity against Salmonella typhimurium IFO13245 assessed as growth inhibition at 128 to 0.002 mg/L incubated for 18 hrs at 37 degC by agar dilution method; type: functional, Salmonella enterica subsp. enterica serovar Typhimurium; settings: Salmonella enterica, IFO13245, 18 h; procedure, shortened: as §1
DNA gyrase = DNA gyrase (Escherichia coli, UniProt P0AES4+P0AES6); assay: Inhibition of Escherichia coli DNA gyrase preincubated for 5 mins at 37 degC before addition of relaxed pBR322 as substrate by supercoiling assay; type: protein-complex assay
Morganella morganii = assay: Antibacterial activity against Morganella morganii W1026 assessed as growth inhibition at 128 to 0.002 mg/L incubated for 18 hrs at 37 degC by agar dilution method; type: functional; settings: W1026, 18 h; procedure, shortened: as §1
Pseudomonas aeruginosa [8] = assay: Antibacterial activity against Pseudomonas aeruginosa 15846 assessed as growth inhibition at 128 to 0.002 mg/L incubated for 18 hrs at 37 degC by agar dilution method; type: functional; settings: Pseudomonas aeruginosa, 15846, 18 h; procedure, shortened: as §1
[9] = Drug excretion in Sprague-Dawley rat bile assessed as unmetabolized form at 10 mg/kg, po after 24 hrs by HPLC; type: ADME, organism-based; settings: read-out: Drug excretion; procedure, shortened: as §2
Pseudomonas aeruginosa [10] = assay: Antibacterial activity against Pseudomonas aeruginosa E-2 assessed as growth inhibition at 128 to 0.002 mg/L incubated for 18 hrs at 37 degC by agar dilution method; type: functional; settings: E-2, 18 h; procedure, shortened: as §1
Citrobacter freundii = assay: Antibacterial activity against Citrobacter freundii IFO1268 assessed as growth inhibition at 128 to 0.002 mg/L incubated for 18 hrs at 37 degC by agar dilution method; type: functional; settings: IFO1268, 18 h; procedure, shortened: as §1
Proteus mirabilis = assay: Antibacterial activity against Proteus mirabilis IFO3849 assessed as growth inhibition at 128 to 0.002 mg/L incubated for 18 hrs at 37 degC by agar dilution method; type: functional; settings: IFO3849, 18 h; procedure, shortened: as §1
Klebsiella pneumoniae [11] = assay: Antibacterial activity against Klebsiella pneumoniae DT-S assessed as growth inhibition at 128 to 0.002 mg/L incubated for 18 hrs at 37 degC by agar dilution method; type: functional; procedure, shortened: as §1
[12] = system: Acinetobacter calcoaceticus; assay: Antibacterial activity against Acinetobacter calcoaceticus Ac-54 assessed as growth inhibition at 128 to 0.002 mg/L incubated for 18 hrs at 37 degC by agar dilution method; type: functional; settings: Ac-54, 18 h; procedure, shortened: as §1
[13] = Solubility of the compound in JP2 solution at pH 6.8 after 24 hrs at 25 degC by HPLC; type: physicochemical
Procedure, shortened: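 Excess solid shaken in JP2 (50 mM potassium dihydrogenphosphate, pH 6.8) at 25°C for 24 h to equilibrium, filtered 0.45 µm; filtrate concentration by reversed-phase UPLC, UV 290 nm; mean ± S.D., n=3.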

Enterobacter cloacae = assay: Antibacterial activity against Enterobacter cloacae IFO13535 assessed as growth inhibition at 128 to 0.002 mg/L incubated for 18 hrs at 37 degC by agar dilution method; type: functional; settings: IFO13535, 18 h; procedure, shortened: as §1
[14] = Passive permeability of the compound after 5 hrs at 25 degC by PAMPA assay; type: physicochemical; settings: read-out: Peff
Procedure, shortened: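 PAMPA: 10 µM compound in PBS with 5% MeOH in donor, PBS acceptor; 25°C, 5 h; both sides quantified by HPLC; Peff derived from donor/acceptor concentrations, volumes, 0.3 cm² filter area and 18,000 s; mean ± S.D., n=3.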

Providencia rettgeri = assay: Antibacterial activity against Providencia rettgeri W1008 assessed as growth inhibition at 128 to 0.002 mg/L incubated for 18 hrs at 37 degC by agar dilution method; type: functional; settings: W1008, 18 h; procedure, shortened: as §1
Serratia marcescens [15] = assay: Antibacterial activity against Serratia marcescens T-55 assessed as growth inhibition at 128 to 0.002 mg/L incubated for 18 hrs at 37 degC by agar dilution method; type: functional; settings: T-55, 18 h; procedure, shortened: as §1
[16] = Oral drug absorption in Sprague-Dawley rat at 10 mg/kg, po after 24 hrs by HPLC; type: ADME, organism-based; settings: in vivo
Procedure, shortened: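 Absorption rate computed as total urinary plus biliary excretion (% of dose, summed means) after oral dosing divided by total after iv dosing; excretion measured in fasted male Sprague-Dawley rats by HPLC over 24 h, bile glucuronides alkaline-hydrolysed.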

[17] = Drug excretion in Sprague-Dawley rat urine at 10 mg/kg, po after 24 hrs by HPLC; type: ADME, organism-based; settings: read-out: Drug excretion; procedure, shortened: as §2

SMILES	MIC (Escherichia coli [1])	MIC (Escherichia coli [2])	MIC (Escherichia coli [3])	MIC (Serratia marcescens [4])	MIC (Proteus vulgaris)	MIC (Pseudomonas aeruginosa [5])	MIC (Klebsiella pneumoniae [6])	dose excreted at 24 h [7]	MIC (Salmonella typhimurium)	IC50 (DNA gyrase)	MIC (Morganella morganii)	MIC (Pseudomonas aeruginosa [8])	MIC (Pseudomonas aeruginosa [10])	MIC (Citrobacter freundii)	MIC (Proteus mirabilis)	MIC (Klebsiella pneumoniae [11])	MIC [12]	MIC (Enterobacter cloacae)	MIC (Providencia rettgeri)	MIC (Serratia marcescens [15])	other results
CCCNC1CN(c2c(F)cc3c(=O)c(C(=O)O)cn(-c4nc(N)c(F)cc4F)c3c2C)C1	0.012 µg/mL (≈ 0.026 µM)	0.012 µg/mL (≈ 0.026 µM)	0.012 µg/mL (≈ 0.026 µM)	0.21 µg/mL (≈ 0.455 µM)	0.21 µg/mL (≈ 0.455 µM)	0.21 µg/mL (≈ 0.455 µM)	0.21 µg/mL (≈ 0.455 µM)	91%	0.21 µg/mL (≈ 0.455 µM)	412 nM	0.21 µg/mL (≈ 0.455 µM)	0.21 µg/mL (≈ 0.455 µM)	0.21 µg/mL (≈ 0.455 µM)	0.21 µg/mL (≈ 0.455 µM)	0.21 µg/mL (≈ 0.455 µM)	0.21 µg/mL (≈ 0.455 µM)	0.21 µg/mL (≈ 0.455 µM)	0.21 µg/mL (≈ 0.455 µM)	0.21 µg/mL (≈ 0.455 µM)	0.21 µg/mL (≈ 0.455 µM)	dose excreted at 24 h [9]: 74%; solubility at 24 h [13]: 41 µg/mL (≈ 88.9 µM); Papp at 5 h [14]: 1.1 ×10⁻⁶ cm/s; Fa at 24 h [16]: > 90%; dose excreted at 24 h [17]: 17%
Cc1c(N2CC(NC(C)C)C2)c(F)cc2c(=O)c(C(=O)O)cn(-c3nc(N)c(F)cc3F)c12	0.01 µg/mL (≈ 0.0217 µM)	0.01 µg/mL (≈ 0.0217 µM)	0.01 µg/mL (≈ 0.0217 µM)	0.17 µg/mL (≈ 0.368 µM)	0.17 µg/mL (≈ 0.368 µM)	0.17 µg/mL (≈ 0.368 µM)	0.17 µg/mL (≈ 0.368 µM)	92%	0.17 µg/mL (≈ 0.368 µM)	433 nM	0.17 µg/mL (≈ 0.368 µM)	0.17 µg/mL (≈ 0.368 µM)	0.17 µg/mL (≈ 0.368 µM)	0.17 µg/mL (≈ 0.368 µM)	0.17 µg/mL (≈ 0.368 µM)	0.17 µg/mL (≈ 0.368 µM)	0.17 µg/mL (≈ 0.368 µM)	0.17 µg/mL (≈ 0.368 µM)	0.17 µg/mL (≈ 0.368 µM)	0.17 µg/mL (≈ 0.368 µM)	dose excreted at 24 h [9]: 68%; solubility at 24 h [13]: 41 µg/mL (≈ 88.9 µM); Papp at 5 h [14]: 1.2 ×10⁻⁶ cm/s; Fa at 24 h [16]: > 90%; dose excreted at 24 h [17]: 24%
Cc1c(N2CC(NC(C)(C)C)C2)c(F)cc2c(=O)c(C(=O)O)cn(-c3nc(N)c(F)cc3F)c12	0.038 µg/mL (≈ 0.0799 µM)	0.038 µg/mL (≈ 0.0799 µM)	0.038 µg/mL (≈ 0.0799 µM)	0.57 µg/mL (≈ 1.2 µM)	0.57 µg/mL (≈ 1.2 µM)	0.57 µg/mL (≈ 1.2 µM)	0.57 µg/mL (≈ 1.2 µM)		0.57 µg/mL (≈ 1.2 µM)	694 nM	0.57 µg/mL (≈ 1.2 µM)	0.57 µg/mL (≈ 1.2 µM)	0.57 µg/mL (≈ 1.2 µM)	0.57 µg/mL (≈ 1.2 µM)	0.57 µg/mL (≈ 1.2 µM)	0.57 µg/mL (≈ 1.2 µM)	0.57 µg/mL (≈ 1.2 µM)	0.57 µg/mL (≈ 1.2 µM)	0.57 µg/mL (≈ 1.2 µM)	0.57 µg/mL (≈ 1.2 µM)	
C[C@H]1COc2c(N3CCN(C)CC3)c(F)cc3c(=O)c(C(=O)O)cn1c23.C[C@H]1COc2c(N3CCN(C)CC3)c(F)cc3c(=O)c(C(=O)O)cn1c23.O [LEVOFLOXACIN]	0.019 µg/mL	0.019 µg/mL	0.019 µg/mL	0.12 µg/mL	0.12 µg/mL		0.12 µg/mL		0.12 µg/mL		0.12 µg/mL			0.12 µg/mL	0.12 µg/mL	0.12 µg/mL	0.12 µg/mL	0.12 µg/mL	0.12 µg/mL	0.12 µg/mL	
